Assay [1] can be described thus: Antiplatelet activity in human whole blood assessed as inhibition of ADP-induced platelet aggregation at 10 ug/ml treated for 2 mins before ADP challenge measured after 6 mins by whole blood aggregometer. Type of assay: functional. The method in brief:
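Whole blood diluted 1:1 with pre-warmed PBS (pH 7.4) at 37 °C. Stirred at 1000 rpm until baseline reached. Test sample or control added with 2 min incubation, then ADP (10 µM final) to start aggregation. Impedance (ohms) followed for 6 min, taken from lowest point to end of interval. Blood used within 4 h of collection; controls run between samples; three runs per assay.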

Assay [2] is described as follows: Ratio of compound to aspirin for human whole blood. The class given is functional, Platelet.

One may read the inhibition as the drop in the measured response relative to a control, in per cent. For the compound `COc1ccc(-c2cc(-c3ccccc3)nc(N)n2)c(O)c1`, in assay [1], the inhibition at 10 µg/mL is 42.7%.
The same measure, in the same setting: for `COc1ccc(-c2cc(-c3cc(OC)ccc3O)nc(N)n2)cc1` the value was 64.3%; for `COc1ccc(O)c(-c2cc(-c3ccccc3Cl)nc(N)n2)c1`, 55.1%.
Consider `COc1ccc(O)c(-c2cc(-c3cccc(Cl)c3)nc(N)n2)c1`, for which the inhibition at 10 µg/mL in assay [1] is 66.8%.
Regarding `COc1ccc(O)c(-c2cc(-c3ccc(F)cc3)nc(N)n2)c1`, in assay [1], the inhibition at 10 µg/mL came to 8.79%.
The same measure, in the same setting: for `COc1ccc(O)c(-c2cc(-c3ccco3)nc(N)n2)c1` the value was 1.46%; for `COc1ccc(-c2cc(-c3ccc(Cl)cc3)nc(N)n2)c(O)c1`, 8.42%.
For `COc1ccc(-c2cc(-c3cccc(C)c3)nc(N)n2)c(O)c1`, the inhibition at 10 µg/mL in assay [1] turned out to be 23.1%.
Take `COc1ccc(-c2cc(-c3cccc(Cl)c3)nc(N)n2)c(O)c1`: in assay [1], the inhibition at 10 µg/mL turned out to be 65.8%.
Consider `COc1ccc(-c2cc(-c3ccc(Cl)cc3Cl)nc(N)n2)c(O)c1`, for which the inhibition at 10 µg/mL in assay [1] stood at 77.5%. The Ratio in assay [2] is listed as 2.
On to `COc1cccc(-c2cc(-c3ccc(OC)cc3O)nc(N)n2)c1`, for which, in assay [1], the inhibition at 10 µg/mL turned out to be 51.2%.
In the case of `COc1ccc(-c2cc(-c3ccc(F)cc3)nc(N)n2)c(O)c1`, in assay [1], the inhibition at 10 µg/mL is 64%.
On to `COc1ccc(-c2cc(-c3ccc(C)cc3)nc(N)n2)c(O)c1`, for which the inhibition at 10 µg/mL in assay [1] is 62.8%.
Turning to `COc1ccc(-c2cc(-c3ccc([N+](=O)[O-])cc3)nc(N)n2)c(O)c1`, the inhibition at 10 µg/mL in assay [1] was found to be 58.5%.
Take `CCOc1ccc(O)c(-c2cc(-c3ccccc3)nc(N)n2)c1`: the inhibition at 10 µg/mL in assay [1] was 39.9%.
As for `CC(=O)Oc1ccccc1C(=O)O` [ASPIRIN], the inhibition at 10 µg/mL in assay [1] turned out to be 37.5%.

These data come from ChEMBL document CHEMBL1949572, “Assessment of antiplatelet activity of 2-aminopyrimidines” (2012).
